Data: ChEMBL document CHEMBL5649170, “Sustained microglial depletion with CSF1R inhibitor impairs parenchymal plaque development in an Alzheimer's disease model” (Nat Commun, 2019)
Calls of active or inactive are those of the source. The rule behind the calls is not given here.

What was measured:
[1] = molecular target: Tyrosine-protein kinase ABL1 (Homo sapiens, UniProt P00519); experiment: Inhibition of ABL1 (unknown origin)
[2] = Inhibition of CDK2/CyclinA (unknown origin); set-up: species or system Homo sapiens
[3] = molecular target: Casein kinase I isoform alpha (Homo sapiens, UniProt P48729); experiment: Inhibition of CSNK1A1 (unknown origin)
[4] = molecular target: Tyrosine-protein kinase Fes/Fps (Homo sapiens, UniProt P07332); experiment: Inhibition of FES (unknown origin)
[5] = molecular target: MAP kinase-activated protein kinase 2 (Homo sapiens, UniProt P49137); experiment: Inhibition of MAPKAPK2 (unknown origin)
[6] = molecular target: NT-3 growth factor receptor (Homo sapiens, UniProt Q16288); experiment: Inhibition of NTRK3 (unknown origin)
[7] = molecular target: Platelet-derived growth factor receptor beta (Homo sapiens, UniProt P09619); experiment: Inhibition of PDGFRB (unknown origin)
[8] = molecular target: Protein kinase C epsilon type (Homo sapiens, UniProt Q02156); experiment: Inhibition of PRKCE (unknown origin)
[9] = molecular target: cGMP-dependent protein kinase 1 (Homo sapiens, UniProt Q13976); experiment: Inhibition of PRKG1 (unknown origin)
[10] = molecular target: Tyrosine-protein kinase ZAP-70 (Homo sapiens, UniProt P43403); experiment: Inhibition of ZAP70 (unknown origin)
[11] = Clearance in mouse at 1.92 mg/kg, iv administered as single dose; assay type: ADME, organism-based; details: in vivo
Mus musculus [12] = experiment: Antialzheimer activity in wildtype mouse assessed as number of Iba positive cells per FOV in somatosensory cortex at 1200 ppm administered as rodent chow starting from 1.5 months and measured after 4 months (reference value: 304 to 351); assay type: functional; details: route po, time 2.5 months, 1825 h
Mus musculus [13] = experiment: Antialzheimer activity in wildtype mouse assessed as number of Iba positive cells per FOV in somatosensory cortex at 1200 ppm administered as rodent chow starting from 1.5 months and measured after 7 months (reference value: 371 to 472); assay type: functional; details: route po, time 5.5 months, 4015 h
[14] = Toxicity in wildtype mouse assessed as distance traveled at 1200 ppm administered as rodent chow for 10 to 24 weeks by Open field test (reference value: 13.381 to 26.996 meter); details: in vivo, po, time 10-24 weeks
[15] = molecular target: T1, Macrophage colony-stimulating factor 1 receptor (Mus musculus) (UniProt P09581); experiment: In vivo inhibition of CSF1R in wildtype mouse assessed as iron reactivity by measuring hemosiderin intensity of prussian blue staining in […] cortex at 1200 ppm administered as rodent chow starting from 1.5 months and measured after 7 months by confocal microscopic analysis (reference value: 0.059 to 2.835 a.u.); assay type: functional; details: route po, time 5.5 months
T1 sequence (whole entry): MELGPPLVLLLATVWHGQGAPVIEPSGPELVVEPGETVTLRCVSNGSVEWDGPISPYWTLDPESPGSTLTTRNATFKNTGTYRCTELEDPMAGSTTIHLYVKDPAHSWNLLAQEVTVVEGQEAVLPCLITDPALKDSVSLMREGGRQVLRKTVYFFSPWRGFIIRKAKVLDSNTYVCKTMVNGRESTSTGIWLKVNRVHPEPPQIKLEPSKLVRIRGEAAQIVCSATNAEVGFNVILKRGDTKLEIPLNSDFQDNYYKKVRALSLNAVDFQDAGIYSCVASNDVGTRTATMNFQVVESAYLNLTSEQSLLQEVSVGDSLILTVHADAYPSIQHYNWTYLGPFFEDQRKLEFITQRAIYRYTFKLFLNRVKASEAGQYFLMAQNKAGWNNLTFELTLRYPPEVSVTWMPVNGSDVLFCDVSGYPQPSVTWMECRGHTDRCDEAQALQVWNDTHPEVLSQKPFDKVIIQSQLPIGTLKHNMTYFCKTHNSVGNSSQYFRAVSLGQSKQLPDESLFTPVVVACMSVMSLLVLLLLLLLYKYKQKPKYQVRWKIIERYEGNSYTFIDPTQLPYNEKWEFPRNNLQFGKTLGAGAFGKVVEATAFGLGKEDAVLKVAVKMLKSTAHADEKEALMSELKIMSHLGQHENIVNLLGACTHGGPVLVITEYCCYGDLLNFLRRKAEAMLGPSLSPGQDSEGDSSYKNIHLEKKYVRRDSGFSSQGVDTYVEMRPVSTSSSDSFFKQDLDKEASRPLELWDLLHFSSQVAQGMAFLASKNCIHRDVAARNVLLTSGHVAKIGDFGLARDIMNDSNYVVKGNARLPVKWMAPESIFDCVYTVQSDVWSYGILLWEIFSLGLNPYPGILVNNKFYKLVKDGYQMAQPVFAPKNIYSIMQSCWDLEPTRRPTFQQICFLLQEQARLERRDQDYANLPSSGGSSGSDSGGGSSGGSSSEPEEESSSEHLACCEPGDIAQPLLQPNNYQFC
Outline: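 Wild-type or 5xFAD mice fed PLX5622 (1200 ppm) in AIN-76A chow from 1.5 months of age, examined in 4- and 7-month-old cohorts. Brain sections stained with a Prussian blue kit per kit instructions to detect iron deposits (microbleeds).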

Mus musculus [16] = experiment: Antialzheimer activity in 5XFAD mouse assessed as percent change in claudin-5 intensity of thalamus at 1200 ppm administered as rodent chow starting from 1.5 months and measured after 4 months by immunolabeling analysis relative to control; assay type: functional; details: route po, time 2.5 months, 1825 h
[17] = Effect on Cx3cr1 gene expression in 5XFAD mouse hippocampus at 1200 ppm administered as rodent chow starting from 1.5 months and measured after 7 months by RNA-Seq analysis (reference value: 17.752 to 23.676 RPKM); assay type: functional; details: route po, time 5.5 months, 4015 h
[18] = Effect on Hexb gene expression in 5XFAD mouse cortex at 1200 ppm administered as rodent chow starting from 1.5 months and measured after 7 months by RNA-Seq analysis (reference value: 70.260 to 103.252 RPKM); assay type: functional; details: route po, time 5.5 months, 4015 h
[19] = Effect on Spi1 gene expression in 5XFAD mouse hippocampus at 1200 ppm administered as rodent chow starting from 1.5 months and measured after 7 months by RNA-Seq analysis (reference value: 2.582 to 3.674 RPKM); assay type: functional; details: route po, time 5.5 months, 4015 h
[20] = Effect on Kcnq3 gene expression in wildtype mouse hippocampus assessed as percent change in Reads Per kilo base per Million mapped reads at 1200 ppm administered as rodent chow starting from 1.5 months and measured after 7 months by RNA-Seq analysis (reference value: 77.761 to 119.973 %); assay type: functional; details: route po, time 5.5 months, 4015 h
Mus musculus [21] = experiment: Prevention of Gls gene downregulation in 5XFAD mouse hippocampus at 1200 ppm administered as rodent chow starting from 1.5 months and measured after 7 months by Nanostring analysis; assay type: functional, tissue-based; details: route po, time 5.5 months
[22] = molecular target: T1, Macrophage colony-stimulating factor 1 receptor (Mus musculus); experiment: In vivo inhibition of CSF1R in wildtype mouse assessed as number of GFAP positive cells per FOV at 1200 ppm administered as rodent chow starting from 1.5 months to 4 months followed by compound removal and measured after 1 month by immunolabeling based confocal microscopic analysis (reference value: 1 to 7); assay type: functional; details: route po, time 2.5 months
[23] = Drug concentration in 5XFAD mouse plasma at 75 ppm administered as rodent chow starting from 1.5 months and measured after 5 months; assay type: ADME, cell-free; details: route po, time 3.5 months
Outline: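 WT or 5xFAD mice were fed PLX3397 in AIN-76A chow at 600 ppm or 75 ppm from 1.5 to 5 months of age. Terminal brain and plasma drug concentrations were determined at study end.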

Sequence of Tyrosine-protein kinase Fes/Fps (P07332 whole entry): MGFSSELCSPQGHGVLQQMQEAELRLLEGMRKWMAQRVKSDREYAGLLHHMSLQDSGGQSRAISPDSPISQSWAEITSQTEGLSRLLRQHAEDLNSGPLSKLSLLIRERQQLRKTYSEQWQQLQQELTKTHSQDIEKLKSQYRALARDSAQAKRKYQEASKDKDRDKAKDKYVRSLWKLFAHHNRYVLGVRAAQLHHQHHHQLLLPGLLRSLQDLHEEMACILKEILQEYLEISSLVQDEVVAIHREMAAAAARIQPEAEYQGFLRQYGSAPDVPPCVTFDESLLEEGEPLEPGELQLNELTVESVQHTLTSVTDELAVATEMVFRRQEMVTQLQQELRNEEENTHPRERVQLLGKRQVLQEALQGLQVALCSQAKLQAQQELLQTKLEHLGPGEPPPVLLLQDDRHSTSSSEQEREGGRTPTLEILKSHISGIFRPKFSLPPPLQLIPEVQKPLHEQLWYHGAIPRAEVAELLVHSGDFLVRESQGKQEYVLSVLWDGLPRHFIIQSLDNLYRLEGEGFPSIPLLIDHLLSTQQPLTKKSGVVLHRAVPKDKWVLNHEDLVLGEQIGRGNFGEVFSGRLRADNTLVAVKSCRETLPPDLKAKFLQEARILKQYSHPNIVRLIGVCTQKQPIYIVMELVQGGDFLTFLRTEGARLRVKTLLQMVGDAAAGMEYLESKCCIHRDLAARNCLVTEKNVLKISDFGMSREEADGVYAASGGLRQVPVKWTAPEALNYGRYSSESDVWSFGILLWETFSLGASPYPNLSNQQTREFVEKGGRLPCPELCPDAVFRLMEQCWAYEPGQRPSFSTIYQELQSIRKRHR
Sequence of Casein kinase I isoform alpha (P48729 whole entry, canonical isoform): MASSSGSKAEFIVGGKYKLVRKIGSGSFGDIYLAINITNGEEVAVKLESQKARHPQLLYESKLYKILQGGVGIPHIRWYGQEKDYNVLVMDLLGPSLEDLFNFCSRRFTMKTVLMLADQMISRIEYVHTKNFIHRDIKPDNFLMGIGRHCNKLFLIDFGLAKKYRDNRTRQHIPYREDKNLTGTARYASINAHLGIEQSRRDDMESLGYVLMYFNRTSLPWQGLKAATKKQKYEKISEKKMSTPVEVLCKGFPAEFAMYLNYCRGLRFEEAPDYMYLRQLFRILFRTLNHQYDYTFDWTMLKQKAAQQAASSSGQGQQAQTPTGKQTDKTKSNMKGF
Sequence of Tyrosine-protein kinase ZAP-70 (P43403 whole entry): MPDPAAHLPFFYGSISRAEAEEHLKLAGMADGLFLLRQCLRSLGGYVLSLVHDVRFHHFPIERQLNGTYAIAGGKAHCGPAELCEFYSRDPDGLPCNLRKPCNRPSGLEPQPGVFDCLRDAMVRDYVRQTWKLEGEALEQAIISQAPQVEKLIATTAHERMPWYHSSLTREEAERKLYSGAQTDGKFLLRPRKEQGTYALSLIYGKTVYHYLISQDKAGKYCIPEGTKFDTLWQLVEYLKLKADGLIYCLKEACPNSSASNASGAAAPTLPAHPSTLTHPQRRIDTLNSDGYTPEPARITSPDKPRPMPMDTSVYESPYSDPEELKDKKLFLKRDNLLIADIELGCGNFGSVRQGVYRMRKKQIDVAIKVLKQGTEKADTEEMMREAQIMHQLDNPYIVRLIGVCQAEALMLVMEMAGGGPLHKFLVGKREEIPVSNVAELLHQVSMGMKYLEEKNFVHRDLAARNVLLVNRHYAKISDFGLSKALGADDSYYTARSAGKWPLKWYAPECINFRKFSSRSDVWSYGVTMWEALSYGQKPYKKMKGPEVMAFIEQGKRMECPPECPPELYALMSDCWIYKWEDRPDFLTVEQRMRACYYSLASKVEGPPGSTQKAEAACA
Sequence of NT-3 growth factor receptor (Q16288 whole entry): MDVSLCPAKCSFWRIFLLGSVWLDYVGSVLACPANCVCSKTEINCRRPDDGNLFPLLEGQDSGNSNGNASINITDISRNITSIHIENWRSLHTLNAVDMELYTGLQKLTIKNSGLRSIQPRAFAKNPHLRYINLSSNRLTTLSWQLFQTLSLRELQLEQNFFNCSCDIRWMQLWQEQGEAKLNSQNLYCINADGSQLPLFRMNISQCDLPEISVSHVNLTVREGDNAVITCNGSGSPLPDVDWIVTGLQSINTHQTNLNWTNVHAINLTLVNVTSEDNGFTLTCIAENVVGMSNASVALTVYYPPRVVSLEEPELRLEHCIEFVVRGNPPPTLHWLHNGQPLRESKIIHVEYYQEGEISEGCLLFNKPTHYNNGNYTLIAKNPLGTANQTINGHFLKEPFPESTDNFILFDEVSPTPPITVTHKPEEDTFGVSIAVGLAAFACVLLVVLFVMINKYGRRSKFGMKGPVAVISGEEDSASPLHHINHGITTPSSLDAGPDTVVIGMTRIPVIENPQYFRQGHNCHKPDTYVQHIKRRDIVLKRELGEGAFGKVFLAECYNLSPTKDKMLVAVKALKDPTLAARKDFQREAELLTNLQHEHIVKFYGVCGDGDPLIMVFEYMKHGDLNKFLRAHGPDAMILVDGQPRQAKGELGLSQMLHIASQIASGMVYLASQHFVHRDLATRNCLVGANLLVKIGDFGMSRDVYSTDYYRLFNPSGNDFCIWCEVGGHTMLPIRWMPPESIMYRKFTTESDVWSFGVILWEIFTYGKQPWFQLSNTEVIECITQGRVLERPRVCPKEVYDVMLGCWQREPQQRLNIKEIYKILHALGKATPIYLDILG
Sequence of Tyrosine-protein kinase ABL1 (P00519 whole entry): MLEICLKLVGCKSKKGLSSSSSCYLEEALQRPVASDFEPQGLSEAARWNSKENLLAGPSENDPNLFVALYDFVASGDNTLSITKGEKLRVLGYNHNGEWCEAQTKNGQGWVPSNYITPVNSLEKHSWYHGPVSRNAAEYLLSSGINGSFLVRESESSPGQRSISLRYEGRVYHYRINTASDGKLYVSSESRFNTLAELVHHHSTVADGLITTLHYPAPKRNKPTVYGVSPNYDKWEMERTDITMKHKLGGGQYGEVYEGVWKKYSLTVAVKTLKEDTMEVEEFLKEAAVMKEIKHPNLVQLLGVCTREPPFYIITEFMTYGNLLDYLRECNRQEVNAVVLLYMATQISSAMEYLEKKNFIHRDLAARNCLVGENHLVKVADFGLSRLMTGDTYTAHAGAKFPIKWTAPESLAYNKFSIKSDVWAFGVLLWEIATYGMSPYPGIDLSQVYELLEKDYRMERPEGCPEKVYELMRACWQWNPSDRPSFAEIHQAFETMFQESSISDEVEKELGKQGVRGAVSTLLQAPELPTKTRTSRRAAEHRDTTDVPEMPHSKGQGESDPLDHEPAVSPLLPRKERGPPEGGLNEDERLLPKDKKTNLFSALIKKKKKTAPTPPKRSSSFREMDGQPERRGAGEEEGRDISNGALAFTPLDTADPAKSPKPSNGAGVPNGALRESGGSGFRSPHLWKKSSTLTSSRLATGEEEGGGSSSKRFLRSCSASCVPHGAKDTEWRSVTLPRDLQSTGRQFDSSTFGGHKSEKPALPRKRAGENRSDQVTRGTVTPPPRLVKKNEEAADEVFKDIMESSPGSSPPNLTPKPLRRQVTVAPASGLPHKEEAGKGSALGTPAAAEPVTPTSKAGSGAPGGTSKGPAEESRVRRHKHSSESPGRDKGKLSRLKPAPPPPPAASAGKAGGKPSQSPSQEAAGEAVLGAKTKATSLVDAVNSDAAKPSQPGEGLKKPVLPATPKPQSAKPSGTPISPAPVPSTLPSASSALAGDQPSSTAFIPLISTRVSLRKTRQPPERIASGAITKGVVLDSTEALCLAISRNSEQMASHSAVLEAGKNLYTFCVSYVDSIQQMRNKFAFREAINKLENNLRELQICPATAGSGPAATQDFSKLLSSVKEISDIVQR
Sequence of Protein kinase C epsilon type (Q02156 whole entry): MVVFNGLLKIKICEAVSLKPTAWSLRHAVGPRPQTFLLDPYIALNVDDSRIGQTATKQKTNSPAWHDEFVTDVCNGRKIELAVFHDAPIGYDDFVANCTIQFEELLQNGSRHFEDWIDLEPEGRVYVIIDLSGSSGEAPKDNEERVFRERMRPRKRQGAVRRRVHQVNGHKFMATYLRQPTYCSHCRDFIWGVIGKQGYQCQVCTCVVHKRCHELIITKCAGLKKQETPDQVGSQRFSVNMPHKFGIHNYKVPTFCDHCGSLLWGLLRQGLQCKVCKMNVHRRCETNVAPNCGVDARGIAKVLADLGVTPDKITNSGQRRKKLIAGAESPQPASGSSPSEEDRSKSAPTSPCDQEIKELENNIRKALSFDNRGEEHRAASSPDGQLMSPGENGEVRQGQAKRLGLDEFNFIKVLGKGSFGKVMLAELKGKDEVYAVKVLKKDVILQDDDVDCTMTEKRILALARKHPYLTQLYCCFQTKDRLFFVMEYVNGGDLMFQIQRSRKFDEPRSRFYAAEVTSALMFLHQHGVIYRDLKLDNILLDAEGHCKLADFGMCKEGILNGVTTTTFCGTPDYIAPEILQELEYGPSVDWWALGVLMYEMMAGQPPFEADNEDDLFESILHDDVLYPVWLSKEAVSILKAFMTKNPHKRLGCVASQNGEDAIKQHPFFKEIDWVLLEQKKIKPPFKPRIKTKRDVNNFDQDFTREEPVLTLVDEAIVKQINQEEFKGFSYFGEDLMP
Sequence of MAP kinase-activated protein kinase 2 (P49137 whole entry): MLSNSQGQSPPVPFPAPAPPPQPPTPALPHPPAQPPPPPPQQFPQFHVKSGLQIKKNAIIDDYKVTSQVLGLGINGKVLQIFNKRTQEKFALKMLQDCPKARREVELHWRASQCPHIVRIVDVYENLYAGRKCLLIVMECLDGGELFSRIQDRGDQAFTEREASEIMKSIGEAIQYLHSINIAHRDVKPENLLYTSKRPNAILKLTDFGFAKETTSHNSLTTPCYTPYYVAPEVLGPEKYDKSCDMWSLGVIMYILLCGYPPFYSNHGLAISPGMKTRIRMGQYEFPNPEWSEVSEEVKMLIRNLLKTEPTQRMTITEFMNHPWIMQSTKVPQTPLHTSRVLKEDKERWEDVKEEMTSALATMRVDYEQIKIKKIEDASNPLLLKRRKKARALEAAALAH

SMILES: COc1ncc(F)cc1CNc1ccc(Cc2c[nH]c3ncc(C)cc23)c(F)n1 [PLX-5622]
- IC50 [1]: > 1000 nM
- IC50 [2]: > 1000 nM
- IC50 [3]: > 1000 nM
- IC50 [4]: > 1000 nM
- IC50 [5]: > 1000 nM
- IC50 [6]: > 1000 nM
- IC50 [7]: > 1000 nM
- IC50 [8]: > 1000 nM
- IC50 [9]: > 1000 nM
- IC50 [10]: > 1000 nM
- clearance [11]: 2.1 mL/min/kg
- Activity (Mus musculus [12]): 0
- Activity (Mus musculus [13]): 1
- Activity [14]: 9.067 m
- Flu intensity [15]: 0.747 a.u.
- Activity (Mus musculus [16]): 7.551%
- Activity [17]: 1.607 RPKM
- Activity [18]: 11.641 RPKM
- Activity [19]: 0.292 RPKM
- Activity [20]: 52.407%
- Activity (Mus musculus [21]): Active
- Activity [22]: 3

SMILES: FC(F)(F)c1ccc(CNc2ccc(Cc3c[nH]c4ncc(Cl)cc34)cn2)cn1 [PEXIDARTINIB]
- concentration at 2555 h [23]: 15 µM
